Experimental data gathered from unrelated publications.
In brackets after ≈: the same amount, converted by molar mass.
Organism: Mycobacterium tuberculosis

| Structure (SMILES) | observed | strain | concentration | time | endpoint | result |
| --- | --- | --- | --- | --- | --- | --- |
| CC(N)(CO)C(=O)Nc1ccc(C(=O)Nc2ccnc(=O)[nH]2)cc1 (centres unmarked) | microbial growth | H37RA |  |  | IC50 | > 100000 nM |
| O=C(C[n+]1cn(Cc2cccc(Cn3c[n+](CC(=O)c4ccccc4)c4ccccc43)n2)c2ccccc21)c1ccccc1 | microbial killing | H37RV |  | 21 days | MBC | 100 µM |
| COc1nc2ccc(Br)cc2cc1[C@@H](c1ccccc1)[C@@](O)(CCN(C)C)c1cccc2ccccc12 | microbial growth | H37RV |  |  | MIC90 | 0.05 µM (≈ 0.0278 µg/mL) |
| COC(=O)c1cc(-c2cccc(NC(=S)Nc3cc(C(F)(F)F)cc(C(F)(F)F)c3)c2)on1 | microbial growth | ATCC27294 H37RV |  | 7 days | MIC | 16 µg/mL |
| CCCCCCC#Cc1cncc(-c2nnc(SCc3ccc([N+](=O)[O-])cc3)n2C)c1 | microbial growth |  |  |  | IC50 | 1300 nM |
| CO[C@H]1/C=C/O[C@@]2(C)Oc3c(C)c(O)c4c(O)c(c(/C=N/N5CCN(C)CC5)c(O)c4c3C2=O)NC(=O)/C(C)=C\C=C\[C@H](C)[C@H](O)[C@@H](C)[C@@H](O)[C@@H](C)[C@H](OC(C)=O)[C@@H]1C | microbial growth | H37RV | 12.5 µg/mL |  | inhibition | 97% |
| Cn1c(SCc2ccc(Cl)cc2)nnc1-c1cncc(C#Cc2ccccc2)c1 | microbial growth | ERDMAN |  |  | IC90 | 4400 nM |
| CO[C@H]1/C=C/O[C@@]2(C)Oc3c(C)c(O)c4c(O)c(c(/C=N/N5CCN(C)CC5)c(O)c4c3C2=O)NC(=O)/C(C)=C\C=C\[C@H](C)[C@H](O)[C@@H](C)[C@@H](O)[C@@H](C)[C@H](OC(C)=O)[C@@H]1C | microbial growth | H37RV |  |  | MIC | 0.009 µM |
| COC(=O)c1cc(-c2cccc(NC(=O)Nc3cccc(Br)c3)c2)on1 | microbial growth | ATCC27294 H37RV |  | 7 days | MIC | 0.5 µg/mL |
| CCCCCCC#Cc1cncc(-c2nnc(SCc3ccc(C#N)cc3)n2C)c1 | microbial growth | ERDMAN |  |  | IC90 | > 100000 nM |
| O=C(C[n+]1ccn(Cc2cccc(Cn3cc[n+](CC(=O)c4ccc([N+](=O)[O-])cc4)c3)n2)c1)c1ccc([N+](=O)[O-])cc1 | microbial killing | H37RV |  | 21 days | MBC | 100 µM |
| COC(=O)c1cc(-c2cccc(NC(=O)Nc3ccc(OC)cc3)c2)on1 | microbial growth | ATCC27294 H37RV |  | 7 days | MIC | 8 µg/mL |
| [H]/N=C(/N)N[C@H]1[C@H](O)[C@@H](O)[C@H](O[C@@H]2O[C@@H](C)[C@](O)(C=O)[C@H]2O[C@@H]2O[C@@H](CO)[C@H](O)[C@@H](O)[C@@H]2NC)[C@@H](N/C(N)=N\[H])[C@@H]1O | microbial growth | H37RV |  |  | IC90 | 280 nM |
| CCOC(=O)c1c(NC(=O)c2c(F)c(F)c(F)c(F)c2F)sc2c1CCN(CC)C2 | microbial growth | H37RV |  |  | MIC50 | 0.12 µM (≈ 0.0538 µg/mL) |
| O=[N+]([O-])c1cc2cc3ccc4oc([N+](=O)[O-])cc4c3cc2o1 | microbial killing | H37RV |  |  | MBC | 0.062 µg/mL |
| COC(=O)c1cc(-c2cccc(NC(=O)NCc3ccccc3)c2)on1 | microbial growth | ATCC27294 H37RV |  | 7 days | MIC | 4 µg/mL |
| CCc1nc2ccc(Cl)cn2c1C(=O)NCc1ccc(N2CCC(c3ccc(OC(F)(F)F)cc3)CC2)cc1 | microbial growth | ERDMAN |  |  | IC50 | 3.1 nM |
| O=[N+]([O-])c1ccc(/C=N/Nc2nc(Nc3ccccc3)nc(N3CCOCC3)n2)o1 | microbial killing |  |  |  | MBC | 1.6 µM |
| CCCCCCC#Cc1cncc(-c2nnc(SCc3cc([N+](=O)[O-])cc([N+](=O)[O-])c3)n2C)c1 | microbial growth | ERDMAN |  |  | IC90 | 440 nM |
| CC[C@@H](CO)NCCN[C@@H](CC)CO | microbial growth | H37RV |  |  | IC50 | 1510 nM |
| Cc1cn(-c2cc(C(=O)Nc3ccc(C)c(Nc4nccn4-c4cc(NC5CC5)ncn4)c3)cc(C(F)(F)F)c2)cn1 | microbial growth | H37RV |  |  | MIC50 | 0.65 µM (≈ 0.373 µg/mL) |
| CO[C@H]1/C=C/O[C@@]2(C)Oc3c(C)c(O)c4c(O)c(c(/C=N/N5CCN(C)CC5)c(O)c4c3C2=O)NC(=O)/C(C)=C\C=C\[C@H](C)[C@H](O)[C@@H](C)[C@@H](O)[C@@H](C)[C@H](OC(C)=O)[C@@H]1C | microbial growth | ERDMAN |  |  | IC90 | 35 nM |
| NNC(=O)c1ccncc1 | microbial killing | H37RV |  | 7 days | MBC | 30.7 µg/mL |
| CNc1cc(-n2nc(C(=O)NCCN3C(C)CCCC3C)cc2Nc2cc(NC(=O)c3cncc(C(C)(C)C)c3)ccc2C)ncn1 (centres unmarked) | microbial killing | H37RV |  | 5 days | MBC | 1.25 to 2.5 µM |
| c1cc(Cn2cnc3ccccc32)nc(Cn2cnc3ccccc32)c1 | microbial killing | H37RV |  | 21 days | MBC | > 50 µM |
| CCCCCCC#Cc1cncc(-c2nnc(SCc3ccc(Cl)c(F)c3)n2C)c1 | microbial growth | ERDMAN |  |  | IC90 | 13000 nM |
| Cc1ccc(NC(=O)c2cc(N3CCNCC3)cc(C(F)(F)F)c2)cc1Nc1nccn1-c1cc(NC2CC2)ncn1 | microbial growth | H37RV |  |  | MIC50 | 0.63 µM (≈ 0.364 µg/mL) |
| NNC(=O)c1ccncc1 | microbial growth | ERDMAN |  |  | IC50 | 180 nM |
| Cc1ccc(NC(=O)c2cccc(C(F)(F)F)c2)cc1Nc1nccn1-c1cc(NN2CCN(C)CC2)ncn1 | microbial growth | H37RV |  |  | MIC50 | 9.67 µM (≈ 5.33 µg/mL) |
